Compound activity from PubChem.
The entries come from a sample that favours hits as a whole.
PKD1 kinase inh – PKD1 (human) kinase inhibition | Q15139 | PKD1 kinase fluorescence polarization assay | inhibition, % (test concentration not listed) | 200,000 tested, 0.056% active | AID 797
ABCG2 block – blocks JC-1 efflux by human ABCG2 transporter; IgMXP3 cells, flow cytometry; inhibition, % at 6.6 µM; 190,000 tested, 0.1% active;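 active = inhibition above 80%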
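Read-out basis: Efflux inhibition in percent versus controls | Test system: ABCG2 IgMXP3 and barcoded ABCB1 CCRF-Adr cell mix | Quantity: 3 million cells/mL in well | Schedule: 10 min at 25 °C | Control set: Nicardipine as high control, DMSO as low control | Reagent: JC-1 as fluorescent efflux pump substrate | Signal: Flow cytometry of retained JC-1 fluorescence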
ABCB1 block – human ABCB1 inhibition, ABCG2 as counter-screen; P08183; CCRF-Adr cells, JC-1 efflux, flow cytometry; inhibition, % at 6.6 µM; 190,000 tested, 0.067% active; AID 1326; in the data active = inhibition above about 40%;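 also: higher value means more JC-1 retained so stronger ABCB1 efflux block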
GSH fluor – GSH bead compound fluorescence profile; GSH beads flow cytometry, compound fluorescence 488/530 nm; active compounds read high; fluorescence (KMESF) at 10 µM; 190,000 tested, 0.25% active; AID 1776; in the data active = fluorescence above about 89;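 also: glutathione beads carrying GST-tagged Bcl family fusion proteins plus one bare bead set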
Avidin bead fluor – compound fluoresces at 488/530 nm on avidin beads; compound fluorescence 488/530 nm, flow cytometry; active compounds read high; fluorescence (KMESF) at 10 µM; 220,000 tested, 0.38% active; AID 1775; in the data active = fluorescence above about 47
Lmaj promast – Leishmania major promastigote growth inhibition. 200,000 tested, 9% active. Leishmania major promastigotes, resazurin fluorescence viability. inhibition, % at 10 µM;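 also: promastigotes grown with compound for 44 hours at 28 °C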
A number is an active result; n = inactive; x = no result shown. Rule as the data show it, unless noted: active = inhibition above about 50%; inactive = the rest.

SMILES | PKD1 kinase inh | ABCG2 block | ABCB1 block | GSH fluor | Avidin bead fluor | Lmaj promast
COC(=O)c1cc2ccsc2n1Cc1cccc(F)c1 | n | n | n | n | n | n
CC1(C)CC(CCC(=O)NC(=S)Nc2ccccc2Cl)C(=O)O1 (centres undefined) | n | n | n | n | n | n
CNCc1cc(Br)c(OCC(=O)Nc2ccccc2OC)c(OC)c1 | n | n | n | n | n | 100
O=C(Nc1cccc(S(=O)(=O)N2CCCCCC2)c1)c1cc(=O)c2ccccc2o1 | n | n | n | n | n | n
CN1CCN(/N=C/c2ccc(N(C)c3ccccc3)cc2)CC1 | n | n | n | n | n | 83
COc1ccc(S(=O)(=O)NC(Cc2cnc[nH]2)C(=O)O)cc1 (centres undefined) | n | n | n | n | n | 51.1
Cc1ccc(CNC(=O)CSc2nc3ccccc3c3nc(C)nn23)cc1 | n | n | n | n | n | n
CC(C)(C)C(=O)Cn1ncc(Br)c(Br)c1=O | n | n | n | n | n | 56
Cc1ccc(OCCCCN2CCC(C)CC2)c(Br)c1 | n | n | n | n | n | 100
Cn1ncc([N+](=O)[O-])c1C(=O)Nc1ccc(-c2nc3ccccc3o2)cc1 | n | n | n | n | n | n
O=C(NCCCn1ccnc1)C(=O)c1c[nH]c2ccccc12 | n | n | n | n | n | n
COc1cc(NC(=O)c2ccco2)c(C(=O)OCC(=O)c2c[nH]c3ccccc23)cc1OC | n | n | n | n | n | 55.4
CCCCNC(=O)c1cccnc1SCC(=O)Nc1ccccc1OC | n | n | n | n | n | n
Cc1cc(C)c2c(N)c(C(=O)NCC3CCCCC3)sc2n1 | n | n | n | n | n | 77
CC(C)Oc1cccc(C(=O)C2CCCN(Cc3cnc(N4CCOCC4)s3)C2)c1 (centres undefined) | n | n | n | n | n | n
CC/C(=N/Nc1ccc(Cl)cc1)c1cnnc(SC)n1 | n | n | n | n | n | 54
O=C(c1ccco1)N1CCN(C(=O)c2oc(=O)c3ccccc3c2-c2ccccc2)CC1 | n | n | n | n | n | n
CN1CCC(N(C)CC(=O)Nc2cccc(Oc3ccccc3)c2)CC1 | n | n | n | n | n | 96
CC(NC(=O)CCc1nnc(-c2ccc(-c3ccccc3)cc2)o1)c1nc2ccccc2[nH]1 (centres undefined) | n | n | n | n | n | n
C=CCNc1nc(N)c(C(=O)c2ccc3c(c2)OCO3)s1 | n | n | n | n | n | 50.2
Cc1nn(C2CCS(=O)(=O)C2)c(Cl)c1/C=C/C(=O)OCC(=O)Nc1ccccc1[N+](=O)[O-] (centres undefined) | n | n | n | n | n | n
COCCNC(=O)C1=NOC(Cn2cc(C#N)c(=O)n(C)c2=O)C1 (centres undefined) | n | n | n | n | n | n
Cc1cccc(NC(=S)NC2CC3CCCC(C2)N3Cc2cccs2)c1 (centres undefined) | n | n | n | n | n | 89.3
CSc1ccc(CNc2ccc(C)c(C)c2)cc1 | n | n | n | n | n | n
S=C(NCc1cccnc1)Nc1cccc2ccccc12 | n | n | n | n | n | 92
SMILES | PKD1 kinase inh | ABCG2 block | ABCB1 block | GSH fluor | Avidin bead fluor | Lmaj promast
Cc1nnc(SCC(=O)Nc2cc(-c3cc(C)c(C)cc3C)nn2-c2ccccc2)s1 | n | n | n | n | n | 97.1
C[N+](C)(CC#Cc1ccccc1)CC(=O)c1ccccc1 | n | n | n | n | n | n
CC(Nc1cc(N2CCNCC2)ccc1[N+](=O)[O-])c1ccccc1 (centres undefined) | n | n | n | n | n | 99.6
COc1cccc(C(=O)Nc2ccc(C3CC3(Cl)Cl)cc2)c1 (centres undefined) | n | n | n | n | n | n
Cc1cc(/C=N/NC(N)=S)c(C)n1-c1ccc(Cl)c(Cl)c1 | n | n | n | n | n | 100
CCCNC(=O)COC(=O)c1ccccc1OCc1ccc(Cl)cc1 | n | n | n | n | n | n
Cc1cc(C)nc(/N=C(\N)Nc2ccc(C(C)C)cc2)n1 | x | x | x | x | n | x
O=C(c1ccc2ccccc2c1)C1CCCN(S(=O)(=O)c2cccnc2)C1 (centres undefined) | n | n | n | n | n | n
CCn1c(SCC(=O)N2CCOCC2)nc2sc3c(c2c1=O)CCCC3 | n | n | n | n | n | n
COCCN(C(=O)Cc1cccs1)C(C(=O)NCc1ccc(OC)cc1)c1ccc(C)cc1 (centres undefined) | n | n | n | n | n | n
CCOC(=O)C1CCN(c2c(C(=O)c3ccccc3)cnc3ccc(Cl)cc23)CC1 | n | n | n | n | n | n
CCOC(=O)N1CCN(CC(=O)Nc2c(C(=O)OC)[nH]c3ccccc23)CC1 | n | n | n | n | 106 | n
CN(C)CC/C=C1\c2ccccc2Sc2ccc(Cl)cc21 | n | n | n | n | n | 64.2
CN(Cc1nc(Cc2cccc(F)c2)no1)CC1CCOCC1 | n | n | n | n | n | n
O=C1C[C@H]2[C@H](CO)[C@@H](OC(=O)c3ccc(-c4ccccc4)cc3)C[C@H]2O1 | x | x | x | x | n | x
Cc1oc(-c2cc(F)cc(F)c2)nc1CN1CCSCC1 | n | n | n | n | n | n
Cc1cc(Br)ccc1SCC(=O)OCC(=O)N1CCN(C(=O)c2ccco2)CC1 | n | n | n | n | n | n
COc1ccc(C)cc1S(=O)(=O)Nc1cccc(C)c1 | n | n | n | n | n | n
CC(C)OC(=O)c1ccc(NC(=O)c2ccco2)cc1 | n | n | n | n | n | 56
Cc1cc(Nc2cccc(Cl)c2)nc(NCc2ccccc2)n1 | n | n | n | n | n | 100.4
CNS(=O)(=O)c1ccc(N2CCCC2)c([N+](=O)[O-])c1 | n | n | n | n | n | n
O=C(c1ccc(CN2CCOCC2)cc1)N1CCC(Cc2ccccc2)CC1 | n | n | n | n | 91 | 87.4
Cc1ccccc1Nc1nnc(SCC(=O)NC2CCCc3ccccc32)s1 (centres undefined) | n | n | n | n | n | n
O=C(COC(=O)c1ccncc1)c1ccc(Br)cc1 | n | n | n | n | n | n
CCOC(=O)c1c(C)oc2c1c(C(c1cccnc1)N1CCOCC1)c(O)c1ccccc12 (centres undefined) | n | n | n | n | n | 97
SMILES | PKD1 kinase inh | ABCG2 block | ABCB1 block | GSH fluor | Avidin bead fluor | Lmaj promast
CCOc1ccc(CCNC(=O)CCn2cccc2)cc1OCC | n | n | n | n | n | n
COc1ccccc1Nc1nc(-c2sc(NC(=O)c3cccc(Cl)c3)nc2C)cs1 | n | n | n | n | n | n
CCc1ccc(N2C(=O)CN(Cc3cccs3)C2=S)cc1 | n | n | n | n | n | n
CC#CCN1c2ccccc2[C@]23C[C@@H](C(=O)OC)N=C2NC(C(=O)OC)=C(C(=O)OC)[C@H]13 | x | x | x | x | n | x
Cn1nc(C(F)(F)F)c(-c2ccc(Br)cc2)c1NC(=O)Nc1ccc(F)cc1F | x | x | x | x | n | x
C=C(C)[C@@H]1CC=C(CN2CCC(CCOC)(C(=O)OCC)CC2)CC1 | n | n | n | n | n | 79
Cc1cc(C)c(S(=O)(=O)NCCC2CCCN2C)c(C)c1 (centres undefined) | n | n | n | n | n | 97.0
